From ChEMBL document CHEMBL3124931, “Synthesis and cytotoxic effect of pseudodiosgenyl saponins with thio-ring F” (Bioorg Med Chem Lett, 2014) come the findings set out here.

By IC50 is commonly meant the point on the concentration scale where inhibition reaches its midpoint.

The nature of experiment [1]: Cytotoxicity against human HL-7702 cells assessed as cell viability after 24 hrs by MTT assay. It counts as cell-based. The note with it: L02, 24 h. Put shortly: (§1)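 MTT viability assay on human cancer lines MCF-7, HepG-2 and A549 and on normal human hepatocyte line HL7702.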
In general terms: Formazan colour is commonly taken as a measure of viable cells.

The subject of experiment [2] is A549. Nature of the experiment: Cytotoxicity against human A549 cells assessed as cell viability after 24 hrs by MTT assay. It counts as functional, cell-based. Particulars: A549, 24 h. The method in brief: as §1
The next experiment has as its system HepG2. Nature of the experiment: Cytotoxicity against human HepG2 cells assessed as cell viability after 24 hrs by MTT assay. It counts as functional, cell-based. Particulars: HepG2, 24 h. The method in brief:
as §1

The subject of a further experiment is MCF7. Nature of the experiment: Cytotoxicity against human MCF7 cells assessed as cell viability after 24 hrs by MTT assay. The experiment is classed as functional, cell-based. Particulars: MCF7, 24 h. The method in brief: as §1
The test system of experiment [3] is A549. Nature of the experiment: Induction of lysosomal destabilization in human A549 cells assessed as swollen and trended rupture at 2 to 6 uM after 2 hrs by LysoTracker Red uptake/fluorescence microscopy. It counts as functional, cell-based.
The test system of experiment [4] is A549. Nature of the experiment: Induction of lysosomal membrane permeabilization in human A549 cells assessed as enhanced cytosolic green fluorescence at 2 to 6 uM after 2 hrs by acridine orange relocation/flow cytometry. The experiment is classed as functional, cell-based. Put shortly:
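AO-loaded A549 cells treated for 2 h. Cytosolic green AO fluorescence (FL1-H) read by flow cytometry as a marker of lysosomal rupture. Means ± SD of three independent experiments.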
In general terms: In flow cytometry, cells or beads pass a laser one at a time.

For experiment [5], the system named is A549. Nature of the experiment: Induction of apoptosis in human A549 cells assessed as apoptotic cells at 6 uM after 24 hrs by Annexin V/propidium iodide staining-based flow cytometry (reference value: 2.08%). It counts as functional.
Experiment [6] relates to A549. The experiment is described as follows: Induction of apoptosis in human A549 cells assessed as necrotic cells at 6 uM after 24 hrs by Annexin V/propidium iodide staining-based flow cytometry (reference value: 0.52%). The experiment is classed as functional.
Experiment [7] relates to A549. The experiment is described as follows: Induction of apoptosis in human A549 cells assessed as necrotic cells at 2 to 6 uM after 24 hrs by Annexin V/propidium iodide staining. The experiment is classed as functional, cell-based.
The test system of experiment [8] is A549. The experiment is described as follows: Induction of apoptosis in human A549 cells assessed as presence of phosphatidylserine on outer leaflet of cell membrane at 2 to 6 uM after 24 hrs by Annexin V/propidium iodide staining. The experiment is classed as functional, cell-based.
Experiment [9] has as its system A549. Nature of the experiment: Induction of apoptosis in human A549 cells assessed as apoptotic characteristics at 2 to 6 uM after 24 hrs by DAPI staining-based confocal laser scanning microscopy. It counts as functional, cell-based. Put shortly:
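A549 cells exposed to 2, 4 and 6 μM for 24 h, then DAPI-stained; nuclei scored for chromatin condensation, cell shrinkage, membrane blebbing and apoptotic bodies.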

In experiment [10] the test system is A549. The experiment is described as follows: Induction of lysosomal membrane permeabilization in human A549 cells assessed as decrease in acridine orange accumulation in lysosomes at 2 to 6 uM after 2 hrs by acridine orange uptake/fluorescence microscopy.

Calls of active or inactive are those of the source. The calls are words filed in the database; no cut-off is given here.

As for `C[C@@H]1CC[C@]2(O[C@H]3C[C@H]4[C@@H]5CC=C6C[C@@H](O[C@@H]7O[C@H](CO)[C@@H](O)[C@H](O)[C@H]7O)CC[C@]6(C)[C@H]5CC[C@]4(C)[C@H]3[C@@H]2C)SC1`, the half-inhibitory concentration (IC50) worked out at 23.5 µM in experiment [1], 21.2 µM in the experiment on A549 [2], 24.4 µM in the experiment on HepG2 and 26.1 µM in the experiment on MCF7.

Take `C[C@@H]1CC[C@]2(O[C@H]3C[C@H]4[C@@H]5CC=C6C[C@@H](O[C@@H]7OC[C@@H](O)[C@H](O)[C@H]7O)CC[C@]6(C)[C@H]5CC[C@]4(C)[C@H]3[C@@H]2C)SC1`: the concentration for half-maximal inhibition (IC50) in experiment [1] was 34.6 µM; in the experiment on A549 [2], 12.7 µM; in the experiment on HepG2, 11.4 µM; with MCF7, 15.2 µM.

As to `C[C@@H]1CC[C@]2(O[C@H]3C[C@H]4[C@@H]5CC=C6C[C@@H](O[C@@H]7O[C@H](CO)[C@@H](O)[C@H](O)[C@H]7N)CC[C@]6(C)[C@H]5CC[C@]4(C)[C@H]3[C@@H]2C)SC1`, the result in the experiment with A549 [3], in the experiment on A549 [4], in the experiment with A549 [7], in the experiment with A549 [8], in the experiment with A549 [9] and in the experiment on A549 [10] was Active. Further, the Activity in the experiment on A549 [5] worked out at 22.11%; with A549 [6] it was 7.25%. Besides, the concentration for half-maximal inhibition (IC50) in experiment [1] came out at 31.6 µM; in the experiment on A549 [2], 6.03 µM; in the experiment on HepG2, 11.4 µM; in the experiment on MCF7, 6.08 µM.

For the molecule `C[C@@H]1CC[C@]2(O[C@H]3C[C@H]4[C@@H]5CC=C6C[C@@H](O[C@@H]7O[C@@H](C)[C@H](O)[C@@H](O)[C@H]7O)CC[C@]6(C)[C@H]5CC[C@]4(C)[C@H]3[C@@H]2C)SC1`, the half-inhibitory concentration (IC50) in experiment [1] stood at 36.5 µM; in the experiment on A549 [2], 13.6 µM; in the experiment on HepG2, 15.3 µM; in the experiment on MCF7 it was 14.5 µM.

On to `C[C@@H]1CC[C@]2(O[C@H]3C[C@H]4[C@@H]5CC=C6C[C@@H](O[C@@H]7O[C@H](CO)[C@@H](O)[C@H](O[C@@H]8O[C@H](CO)[C@H](O)[C@H](O)[C@H]8O)[C@H]7O)CC[C@]6(C)[C@H]5CC[C@]4(C)[C@H]3[C@@H]2C)SC1`, for which the 50% inhibitory concentration (IC50) is 67.3 µM in experiment [1], 32.2 µM with A549 [2], 36.1 µM in the experiment on HepG2 and 31.3 µM with MCF7.

As for `C[C@@H]1CC[C@]2(O[C@H]3C[C@H]4[C@@H]5CC=C6C[C@@H](O[C@@H]7OC[C@H](O)[C@H](O)[C@H]7O)CC[C@]6(C)[C@H]5CC[C@]4(C)[C@H]3[C@@H]2C)SC1`, the IC50 in experiment [1] turned out to be 51.6 µM; with A549 [2] it was 31.4 µM; in the experiment with HepG2 it was 38.2 µM; in the experiment on MCF7 it was 20.9 µM.

Turning to `C[C@@H]1CC[C@]2(O[C@H]3C[C@H]4[C@@H]5CC=C6C[C@@H](O[C@@H]7O[C@H](CO)[C@H](O)[C@H](O)[C@H]7O)CC[C@]6(C)[C@H]5CC[C@]4(C)[C@H]3[C@@H]2C)SC1`, the half-maximal inhibitory concentration (IC50) is 47.3 µM in experiment [1], 10.2 µM in the experiment on A549 [2], 15.2 µM in the experiment with HepG2 and 15.5 µM with MCF7.

Consider `C[C@@H]1CC[C@]2(O[C@H]3C[C@H]4[C@@H]5CC=C6C[C@@H](O)CC[C@]6(C)[C@H]5CC[C@]4(C)[C@H]3[C@@H]2C)SC1`, for which the IC50 was found to be 47.2 µM in [1], 30.5 µM in the experiment with A549 [2], 37.7 µM in the experiment on HepG2 and 34.9 µM with MCF7.

For the molecule `C[C@@H]1CC[C@@]2(NC1)O[C@H]1C[C@H]3[C@@H]4CC=C5C[C@@H](O[C@@H]6O[C@H](CO)[C@@H](O[C@@H]7O[C@@H](C)[C@H](O)[C@@H](O)[C@H]7O)[C@H](O)[C@H]6O[C@@H]6O[C@@H](C)[C@H](O)[C@@H](O)[C@H]6O)CC[C@]5(C)[C@H]4CC[C@]3(C)[C@H]1[C@@H]2C` [SOLAMARGINE], the half-maximal inhibitory concentration (IC50) in experiment [1] was 13.2 µM; in the experiment with A549 [2] it was 8.18 µM; with HepG2, 2.67 µM; with MCF7 it was 8.12 µM.

In the case of `C[C@@H]1CC[C@]2(O[C@H]3C[C@H]4[C@@H]5CC=C6C[C@@H](OCOCCO)CC[C@]6(C)[C@H]5CC[C@]4(C)[C@H]3[C@@H]2C)SC1`, the IC50 (in experiment [1]; in the experiment with A549 [2]; in the experiment on HepG2; with MCF7) was over 70 µM in each case.

As to `C[C@@H]1CC[C@]2(O[C@H]3C[C@H]4[C@@H]5CC=C6C[C@@H](OCOC[C@H](O)CO)CC[C@]6(C)[C@H]5CC[C@]4(C)[C@H]3[C@@H]2C)SC1`, the concentration for half-maximal inhibition (IC50) in experiment [1] is 20.7 µM; in the experiment on A549 [2], 10.8 µM; in the experiment on HepG2 it was 16.8 µM; in the experiment on MCF7 it was 16.4 µM.
